Shown are actives, neighbours in structure and some others; about 1.5% of the full set was active somewhere.
FLuc act counter – FLuc activators, initial screening, artefact control for FLuc-dependent activation tests, biochemical, ATPlite luminescence; activation factor at 10 µM; AID 1027, 2008; 200,000 tested, under 10 active; ATPlite luciferase biochemical, 10 min; 0 = ATP-free wells, 1 = DMSO control;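 active means luciferase activation factor, scaled between plate controls, of at least 2 with compound at 10 µM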
Target sequence (P08659 whole entry, looked up): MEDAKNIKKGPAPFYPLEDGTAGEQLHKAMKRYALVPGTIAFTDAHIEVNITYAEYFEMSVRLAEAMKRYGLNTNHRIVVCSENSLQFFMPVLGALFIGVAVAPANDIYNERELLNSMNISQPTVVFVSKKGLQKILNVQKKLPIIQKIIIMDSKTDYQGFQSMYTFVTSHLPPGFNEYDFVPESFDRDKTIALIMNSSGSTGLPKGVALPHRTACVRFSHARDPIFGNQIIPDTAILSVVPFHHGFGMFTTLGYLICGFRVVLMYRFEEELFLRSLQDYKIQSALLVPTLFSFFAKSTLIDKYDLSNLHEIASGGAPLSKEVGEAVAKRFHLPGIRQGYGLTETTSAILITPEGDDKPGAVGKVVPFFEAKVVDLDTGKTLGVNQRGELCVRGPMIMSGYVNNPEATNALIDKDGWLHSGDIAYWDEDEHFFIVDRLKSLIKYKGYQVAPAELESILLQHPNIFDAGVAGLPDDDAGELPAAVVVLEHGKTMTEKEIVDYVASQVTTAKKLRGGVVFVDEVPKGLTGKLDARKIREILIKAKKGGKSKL
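Assay system: Luciferase/luciferin reagent mix; Medium: PBS as buffer for the ATP substrate; Dosing: test compounds dosed from 2 mM stocks in 100% DMSO; Times: 10 min, room temperature; Signal: luminescence from luciferase reaction; Read-out: luciferase activation; Controls: No-ATP low control, compound-free enzyme-plus-ATP high control.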
PPC-1+TRAIL kill – compounds killing PPC-1 cancer cells with TRAIL present, primary screen, TRAIL potentiator project, ATPLite luminescence, uHTS | PPC-1 cells + TRAIL, ATPLite viability luminescence | cell killing (% activity), % at 4 µM or 5 µM | actives 0.41% (n = 220,000);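 active means cell killing above 50% in the first pass at 4 µM, then a duplicate retest at 5 µM averaging 50% or more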
TRAIL sens C8 – viability loss with TRAIL in NB7+C8 cells, primary screen, TRAIL sensitizer project, cell-based, ATPlite luminescence. inhibition (viability loss, TRAIL sensitization), % at 10 µM. actives 1% (n = 360,000). AID 624354, 2012;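 active means compounds causing at least 50% loss of cell viability in the single-dose screen, relative to plate controls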
FLuc inh counter – firefly luciferase enzyme inhibitors, primary screen, artefact control for luciferase-based inhibitor screens, biochemical, luminescence, ATPLite. 10 min. inhibition, % at 10 µM. actives 1.5% (n = 200,000). AID 1006, 2008;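 active means inhibition above about 50% when tested at 10 µM, limit read from the data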
A number is an active result; n = inactive; x = not tested or not shown.

SMILES	FLuc act counter	PPC-1+TRAIL kill	TRAIL sens C8	FLuc inh counter
Cc1cc(Br)c(OCc2ccc(C(=O)N/N=C/c3ccc[nH]3)cc2)c(Br)c1	x	x	68	x
C/C(=N\NC(=O)c1cccc(O)c1)c1cccc(NC(=O)c2ccc(F)cc2)c1	x	x	57	x
O=C(N=Nc1c(O)[nH]c2ccc(Br)cc12)c1cc(-c2cccs2)nc2ccccc12	n	n	87	n
NC(=O)COc1ccc2oc(-c3ccccc3)cc(=O)c2c1	n	n	n	56
O=c1c2sc(-c3ccccc3)cc2nc2n1CCC2	n	n	54	55
NNC(=O)c1cn2ccccc2n1	n	n	n	n
Cc1cc(C)nc(Sc2ccc([N+](=O)[O-])cc2[N+](=O)[O-])n1	n	n	n	n
CCCCCCCCn1c2c(c(=N)c3ccccc31)CCC2	n	x	n	n
O=c1cc(-c2ccc(O)c(O)c2)oc2ccc3ccccc3c12	x	x	74	x
O=C(Nc1cccc(O)c1)c1ccc(C(F)(F)F)cc1	n	n	n	57
CCOc1ccc(N=Nc2c(=O)[nH]n3c(=O)cc(C)[nH]c23)cc1	n	n	n	64
O=C(N/N=C/c1cccnc1)c1ccc2c(c1)OCO2	x	x	50	x
CCn1cnc2c(Nc3cc(F)cc(F)c3)nc(C#N)nc21	x	x	n	x
C=C1CC2(CC(c3ccccc3)OC(c3ccccc3)C2)OC1=O (configuration not stated)	x	x	64	x
Cc1ccc(/C=C/c2nc3ccccc3[nH]2)o1	n	n	n	86
COc1ccc(/C=N/Nc2cc(C)nc3ccc(OC)cc23)c(OC)c1	x	x	89	x
CCn1cc(C(=O)NCc2ccco2)c(=O)c2cc(S(=O)(=O)N3CC(C)CC(C)C3)ccc21 (configuration not stated)	n	55	83	n
C=CCN=c1scc(-c2ccco2)n1/N=C/c1ccc(O)c(O)c1O	x	n	n	x
Cc1ccc(/C(N)=N/OC(=O)c2ccc(Cl)cc2Cl)cc1	n	57	67	75
O=C(CCc1ccccc1)Nc1ccc2c(c1)C(=O)OC2	x	x	n	x
CCOc1ccccc1C(=O)NCC(=O)N(C)Cc1cccnc1	x	x	n	x
O=C(O)CC1(CC(=O)NCc2ccc(Cl)cc2)CCCCC1	x	x	n	x
Cc1ccc(C(=O)O/N=C(\N)Cc2ccc([N+](=O)[O-])cc2)c(Cl)c1	x	n	n	x
CC(C)(C)c1ccc(-c2noc(CCC(=O)NCC3CCCO3)n2)cc1 (configuration not stated)	n	n	n	64.2
O=C(Nc1ccc(Cl)c(Cl)c1)C1C2C=CC3(O2)C1C(=O)N(CCN1CCCCC1)C3C(=O)NC1CCCCC1 (configuration not stated)	x	x	n	x
SMILES	FLuc act counter	PPC-1+TRAIL kill	TRAIL sens C8	FLuc inh counter
Cc1ccc(C)c(C(=O)O/N=C(\N)c2ccc(Br)cc2)c1	n	n	78	n
CCCCCOC(=O)c1[nH]c2c(c1C)C(=O)C(C(=O)OC)C(C)C2 (configuration not stated)	n	n	n	n
S=c1[nH]ncn1/N=C/c1ccc(Br)cc1	n	n	n	n
COc1ccc(C(=O)N[C@H](C(=O)Nc2nc3ccccc3[nH]2)C(C)C)cc1	n	n	n	53
c1csc(-c2ccc3ccccc3n2)c1	n	n	n	n
O=C(Nc1cccc([N+](=O)[O-])c1)C1CC(=O)N(C2CCCCC2)C1 (configuration not stated)	n	n	n	n
C(=Cc1c[nH]c2ccccc12)c1nccc2ccccc12	x	x	73	x
CCOc1ccccc1NC(=O)c1ccc(C(=O)Nc2ccccc2OCC)nc1	x	x	n	x
COc1cccc(C2(CSc3nnc(-c4cc(OC)c(OC)c(OC)c4)o3)OCCO2)c1	n	n	n	n
COc1cc(OC)c(OC)cc1CNC(=O)c1ccc(COc2ccccc2)cc1	x	x	n	x
C(/C=C/c1ccccn1)=C\c1ccccc1	x	x	51	x
Cc1nc(-c2ccc(NC(=O)CC(C)C)cc2)cs1	n	n	53	68
CC(=O)c1ccc(NC(=O)CSc2nc(N)c3cc4c(nc3n2)CCCC4)cc1	n	n	51.6	n
Cc1nc(-c2ccc(NC(=O)C3CC3)cc2)cs1	x	x	n	x
N#CCCCC1(CCCC#N)OCCO1	x	x	n	x
CC(NC(=O)c1c(O)c2ccccc2[nH]c1=O)c1ccccc1 (configuration not stated)	x	x	n	x
CN=c1scc(C)n1/N=C/c1ccc(O)c(O)c1O	n	n	n	97
CN(CCC#N)c1ccc(C=C(C#N)c2ccc(Br)cc2)cc1	x	x	n	x
Cc1ccc(S(=O)(=O)N2CCN(C(=O)COC(=O)COc3ccccc3)CC2)cc1	n	n	n	n

Screening results (PubChem)
